Source: PubChem
NSD2 HMT inh: NSD2 histone methyltransferase inhibitors, primary screen, biochemical, AlphaScreen, single concentration, set 2. Histone-lysine N-methyltransferase NSD2 (Homo sapiens), O96028. NSD2 peptide methylation, 120 min. inhibition, % at 12.5 µM. hit rate 0.54% among 310,000; in the data active means inhibition above about 50%
Target sequence (O96028 whole entry, looked up): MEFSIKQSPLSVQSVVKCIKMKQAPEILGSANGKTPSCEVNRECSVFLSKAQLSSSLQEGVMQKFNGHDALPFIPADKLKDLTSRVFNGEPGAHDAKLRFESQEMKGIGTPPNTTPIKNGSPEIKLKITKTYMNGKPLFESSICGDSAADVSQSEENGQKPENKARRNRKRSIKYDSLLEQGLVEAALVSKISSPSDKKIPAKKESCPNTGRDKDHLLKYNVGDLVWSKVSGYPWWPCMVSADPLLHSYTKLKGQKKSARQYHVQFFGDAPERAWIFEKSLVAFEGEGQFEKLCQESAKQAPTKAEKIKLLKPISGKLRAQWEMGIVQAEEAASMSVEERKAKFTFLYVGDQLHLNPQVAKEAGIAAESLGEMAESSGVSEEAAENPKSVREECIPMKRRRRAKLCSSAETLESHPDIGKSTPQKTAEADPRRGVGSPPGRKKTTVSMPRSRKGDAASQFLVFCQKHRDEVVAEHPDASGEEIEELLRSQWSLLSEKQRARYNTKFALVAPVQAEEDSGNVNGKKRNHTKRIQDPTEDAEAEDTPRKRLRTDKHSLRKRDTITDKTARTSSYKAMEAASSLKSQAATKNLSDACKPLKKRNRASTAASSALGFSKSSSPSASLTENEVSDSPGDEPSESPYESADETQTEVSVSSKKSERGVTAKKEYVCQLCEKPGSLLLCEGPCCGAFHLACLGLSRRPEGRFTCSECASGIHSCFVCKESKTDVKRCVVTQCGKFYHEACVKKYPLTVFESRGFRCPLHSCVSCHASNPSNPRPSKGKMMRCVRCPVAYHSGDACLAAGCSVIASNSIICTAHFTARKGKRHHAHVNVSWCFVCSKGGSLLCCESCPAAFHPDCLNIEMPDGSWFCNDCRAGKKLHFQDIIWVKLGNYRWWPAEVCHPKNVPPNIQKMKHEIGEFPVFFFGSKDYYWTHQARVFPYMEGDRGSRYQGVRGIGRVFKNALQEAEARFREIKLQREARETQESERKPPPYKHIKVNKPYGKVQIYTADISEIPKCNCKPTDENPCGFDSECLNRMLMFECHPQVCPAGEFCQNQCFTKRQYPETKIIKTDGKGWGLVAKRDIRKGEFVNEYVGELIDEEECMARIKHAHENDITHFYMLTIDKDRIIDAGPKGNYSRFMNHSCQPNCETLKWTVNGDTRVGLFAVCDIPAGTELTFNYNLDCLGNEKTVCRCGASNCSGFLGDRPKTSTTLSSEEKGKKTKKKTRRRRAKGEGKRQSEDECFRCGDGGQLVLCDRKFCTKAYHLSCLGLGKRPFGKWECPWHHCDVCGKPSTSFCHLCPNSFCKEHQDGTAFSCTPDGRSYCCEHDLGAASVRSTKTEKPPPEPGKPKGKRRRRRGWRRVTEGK
Xi reactivation: activators of inactive X chromosome reactivation, primary screen, imaging, XiGFP fibroblasts, GFP high-content imaging, set 2; XiGFP mouse fibroblasts, % GFP-positive cells imaging, 3 d; cells co-treated with 5-aza-dC sensitizer; scaled so ellipticine positive control = 100%; activation, % at 7.58 µM; hit rate 0.055% among 360,000; AID 743238, 2013;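 active means mean normalized replicate activation at least 10% and every replicate at or above 10%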;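 further: 0% = median of on-plate neutral control wells and 100% = ellipticine 6 µM median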
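System: 68-5-11 XiGFP fibroblast line | Buffer or medium: DMEM containing 5-aza-dC | Compound: Single point | Times: Compounds 3 days, fix/stain 15 min at room temperature | Benchmarks: Positive control ellipticine, 6 µM final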
SR-BI uptake up: activators of SR-BI mediated DiI-HDL uptake, primary screen, ldlA[mSR-BI] CHO cells, DiI fluorescence | activation, % at 12.5 µM | AID 504775, 2011 | hit rate 0.096% among 320,000 | 3 h; 100 = double the neutral-control signal;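 active means mean replicate activation of at least 60% and every replicate at or above 60%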;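 further: 0% = median plate neutral-control signal and 100% = twice that signal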
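System: CHO ldlA[mSR-BI] cells / Medium: HEPES-buffered (25 mM, pH 7.4) F12 plus 0.5% BSA / Probe or stimulus: labelled HDL, 10 µg/mL / Doses: single compound concentration, delivered by pin transfer / Schedule: 3 h, 37 °C / Measured by: DiI fluorescence, bottom read / Measure: cell-associated DiI fluorescence as measure of HDL uptake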
ARNT-TACC3 inh: disruptors of ARNT/TACC3 protein interaction, primary screen, biochemical, AlphaScreen, single concentration. Transforming acidic coiled-coil-containing protein 3 (Homo sapiens), Q9Y6A5. AlphaScreen His-ARNT PAS-B/GST-TACC3 binding, luminescence; TACC3 fragment carries E629A point mutation. hit rate 0.66% among 390,000. inhibition, % at 9.99 µM;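 active means mean inhibition of replicates at least 50% and at least half of replicates each reaching 50%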;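 further: 0% = complete ARNT plus TACC3 wells and 100% = ARNT alone without TACC3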
sPLA2-III inh: human group III sPLA2 inhibitors, primary screen, biochemical, QFRET, BODIPY PC-A2 liposome substrate; inhibition, % at 12.2 µM; AID 743126, 2013; hit rate 0.56% among 370,000; Group 3 secretory phospholipase A2 (Homo sapiens), Q9NZ20; QFRET BODIPY PC-A2 liposome hydrolysis, fluorescence;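 active means inhibition above mean plus 3 SD of compounds lying within the high and low control bounds, cut at about 19% in these data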;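 further: 0% = median of test compound wells and 100% = no enzyme DMSO wells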
SR-BI DiI inh: inhibitors of SR-BI mediated HDL lipid uptake, primary screen, ldlA[mSR-BI] cells, fluorescence, single point | Scavenger receptor class B member 1 (Mus musculus), Q61009 | ldlA[mSR-BI] CHO cells, DiI-HDL uptake fluorescence, 3 h | inhibition, % at 12.5 µM | hit rate 0.96% among 320,000;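 active means mean replicate inhibition of at least 70% and a set share of replicates each scoring 70 or more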;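 further: 0% = median of neutral control wells and 100% = median of positive control wells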
AlphaScreen art: AlphaScreen signal interference with preloaded methylated product, dose response, artefact control for NSD2 inhibitor project, biochemical, cherry-picked samples; AC35, µM (doses to about 10 µM), for inactives: top-dose activity change, negative = signal loss; shares compounds with NSD2 HMT inh; hit rate 9.4% among 1,500; AlphaScreen artifact counterscreen, preloaded methylated H4 peptide; call rule not given here
* hit, by the source's call; u = inconclusive; x = no result given. Only some compounds are listed: those with a hit (about 2% of all), similar ones and a draw of the others.

SMILES | NSD2 HMT inh | Xi reactivation | SR-BI uptake up | ARNT-TACC3 inh | sPLA2-III inh | SR-BI DiI inh | AlphaScreen art
O=C1CCN(Cc2ccccc2)N1 | 86* | 0 | x | -9 | 8 | x | 1%
NC1=NC(=Nc2ccc(Br)cc2)c2ccccc21 | 53* | 0 | -15 | -6 | 7 | 15 | -9%
CCC(=O)Nc1ccc(C(=O)NNC(=O)c2ccc(C)cc2)cc1 | -1 | 0 | 0 | 0 | 6 | 0 | x
COc1ccc(S(=O)(=O)Nc2ccc3c(c2)C(=O)N([C@H](C)CO)C[C@@H](C)[C@H](CN(C)S(=O)(=O)c2ccc(Cl)cc2)OCCCC[C@H](C)O3)cc1 | x | 0 | x | -5 | x | x | x
Cc1noc(C)c1S(=O)(=O)Nc1cccc2c1O[C@@H](CN(C)C(=O)Nc1ccccc1)[C@@H](C)CN([C@@H](C)CO)C2=O | x | -1 | x | -3 | x | x | x
Cc1cc(NC(=O)CSc2nc(N)c(NC(=O)c3ccco3)c(=O)[nH]2)no1 | -6 | 0 | -10 | -4 | -4 | 10 | x
Cc1cc(=O)[nH]c(NN=Cc2c(Cl)cccc2Cl)n1 | -1 | 0 | -15 | -9 | -2 | 15 | x
O=C1c2cc(O)c(O)cc2OC(c2ccc(O)c(O)c2)C1O (configuration not stated) | 68* | 0 | 6 | 1 | -5 | -6 | -11%
CCOC(=O)c1sc(NC(=O)c2ccc(OC)cc2)nc1C | -1 | 0 | -77 | -3 | 2 | u | x
CN(C)S(=O)(=O)c1ccc(S(=O)(=O)N(Cc2ccco2)Cc2ccccc2Cl)cc1 | x | x | 13 | -1 | x | -13 | x
CCOC(=O)CN(C(=O)COc1nc(-c2ccccc2)cc(C)c1C#N)c1ccccc1 | 71* | 0 | -18 | 0 | -1 | 18 | -1%
CC(C)Nc1nc(-c2ccccn2)nc(-c2ccccc2)c1C#N | -2 | 0 | 6 | x | 0 | -6 | x
Cc1cccc(Nc2nc(N)c([N+](=O)[O-])c(NCCO)n2)c1 | 3 | 0 | 7 | -3 | 11 | -7 | x
CCOc1ccc(OCC)c(NC(=O)C2CCN(c3nn4c(=O)cc(C)nc4s3)CC2)c1 | -1 | x | -69 | 7 | x | 69 | x
COc1ccc(-c2nn(-c3ccccc3)cc2C(=O)Nc2ccc(C(=O)O)cc2)cc1 | 73* | 0 | 9 | 6 | -11 | -9 | -3%
COc1cccc(CN(C)C(=O)c2cc(COc3c(F)cccc3F)on2)c1 | 99* | 0 | -4 | 1 | -6 | 4 | 3%
O=C(N/N=C/c1ccc(O)c([N+](=O)[O-])c1)c1ccncc1 | -1 | 0 | x | 27 | 4 | x | x
CN(C)CCCNC(=O)c1ccccn1 | 0 | x | 11 | -6 | 1 | -11 | x
Cc1occc1C(=O)N/N=C/C1=C(N2CCOCC2)C(=C\c2ccc(Cl)cc2)/CC1 | 1 | 0 | x | -3 | -13 | x | x
Cc1nc(N)sc1-c1nnc(SCC(=O)Nc2ccccc2C(F)(F)F)n1C | 125* | x | -19 | -5 | 6 | 19 | 0%
N#Cc1cc2c(nc1SCC(=O)Nc1sc3c(c1C#N)CCC3)CCCC2 | -1 | x | -58 | -2 | 4 | 58 | x
O=C(O)C(F)=C1c2ccccc2-c2ccccc21 | 1 | 0 | x | x | -6 | x | x
Oc1ccc(/C=N/N2CCOCC2)c(O)c1O | 87* | 0 | 0 | 5 | -4 | 0 | -2%
CC1CC(C)CN(C(=S)Nc2ccc3nc4n(c(=O)c3c2)CCCCC4)C1 (configuration not stated) | -1 | 0 | -22 | x | 11 | 22 | x
CCOc1ccc(NC(=O)CSc2nc3ccccc3c(=O)n2CCCC(=O)N2CCCC2)cc1 | 118* | x | 1 | -7 | 5 | -1 | 3%
SMILES | NSD2 HMT inh | Xi reactivation | SR-BI uptake up | ARNT-TACC3 inh | sPLA2-III inh | SR-BI DiI inh | AlphaScreen art
Cc1cc(C)c(NC(=O)C2CC(=O)N(c3ccc4c(c3)OCCO4)C2)c(C)c1 (configuration not stated) | 106* | x | -3 | 0 | -10 | 3 | -4%
Cc1ccc(N2C(=O)N(CC(=O)Nc3cccc([N+](=O)[O-])c3C)C(=O)C2C)cc1 (configuration not stated) | 92* | 0 | -8 | -1 | -1 | 8 | -4%
Cc1ccc2c(c1C)-c1c(ccc(C)c1C)C(=O)C2=O | 85* | 3 | -46 | 14 | 9 | 46 | -8%
CCN(CC)CCNc1cc(C)nc2c1C(=O)C(=O)C=C2N1CCCCC1 | 118* | 1 | 9 | 31 | -2 | -9 | 1%
O=C(COC(=O)c1ccc([N+](=O)[O-])o1)NC1CCS(=O)(=O)C1 (configuration not stated) | 74* | 0 | 22 | 31* | 5 | -22 | 1%
COc1ccccc1-n1nnnc1SCC(=O)Nc1ccccn1 | 0 | x | 17 | -1 | 6 | -17 | x
O=C(CSc1ccc(-c2cccnc2)nn1)N1CCCC1 | 52* | 0 | 11 | -6 | 8 | -11 | 2%
O=C(NC(=S)NNC(=O)c1ccco1)c1ccc(Br)cc1 | 4 | 0 | 14 | 7 | 14 | -14 | x
COc1ccc(-c2nn(-c3ccccc3)cc2/C=N/NC(=O)c2ccc3c(c2)OCO3)cc1 | 1 | x | x | x | x | x | x
COc1ccc(NC(=O)N[C@H]2CC[C@@H](CCn3cc(-c4ccc(F)cc4)nn3)O[C@@H]2CO)cc1 | x | 0 | x | -10 | x | x | x
CC(=O)N1CCOc2ccc(S(=O)(=O)N3CCC(C(=O)Nc4cc(C)cc(C)c4)CC3)cc21 | -3 | 0 | 1 | -6 | -2 | -1 | x
CC(C)(C)c1cc[n+](C2=C([O-])c3ccccc3C(=O)/C2=N\S(=O)(=O)c2cccs2)cc1 | 62* | 0 | x | x | 6 | x | -6%
Cc1c(C)n(Cc2ccccc2)c2ccc(C(=O)OCCN(C)C)cc12 | 50* | 0 | -17 | -52 | -15 | 17 | -19%
COc1ccc(CNC(=O)CCCN2C(=O)NC3(CCCC3)C2=O)cc1 | 58* | 0 | 21 | -5 | -2 | -21 | -5%
